Test results from ChEMBL document CHEMBL1157743, “Mitotic arrest induced by a novel family of DNA topoisomerase II inhibitors” (J Med Chem, 2010).

Experiments:
HBL-100 = assay: Antiproliferative activity against human HBL100 cells after 48 hrs by SRB assay; assay type: functional; conditions: HBL-100, 48 h
In short: (§1)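 Human solid tumor lines and three immortalized nontumor lines in culture, exposed to the test agent. Read-out is growth inhibition, reported as GI50 (μM).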

SW1573 = assay: Antiproliferative activity against human SW1573 cells after 48 hrs by SRB assay; assay type: functional; conditions: SW1573, 48 h; in short: as §1

GI50 (SW1573) [nM]	SMILES	GI50 (HBL-100) [nM]
3300	CCCCCCC(C#CC(=O)OC)O/C=C/C(=O)OC (stereo unspecified)	2500
960	CCOC(=O)C#CC(O/C=C/C(=O)OC)C(C)C (stereo unspecified)	880
> 100000	CC1CCC(C(C)C)C(OC(=O)C#CC(O/C=C/C(=O)OC2CC(C)CCC2C(C)C)C(C)C)C1 (stereo unspecified)	> 100000
1200	COC(=O)C#CC(O/C=C/C(=O)OC)C(C)c1ccccc1 (stereo unspecified)	490
> 100000	CCCCCCC(C#CC(=O)O)O/C=C/C(=O)OC (stereo unspecified)	> 100000
3000	COC(=O)C#CC(O/C=C/C(=O)OC)C(C)(C)C (stereo unspecified)	1800
2800	CCOC(=O)C#CC(O/C=C/C(=O)OCC)C(C)C (stereo unspecified)	3000
2600	CCOC(=O)C#CC(C[C@@H](C)CCC=C(C)C)O/C=C/C(=O)OCC (stereo partly specified)	2600
540	CCC(C#CC(=O)OC)O/C=C/C(=O)OC (stereo unspecified)	320
320	CCCC(C#CC(=O)OC)O/C=C/C(=O)OC (stereo unspecified)	270
1800	COC(=O)C#CC(O/C=C/C(=O)OC)C1CC1 (stereo unspecified)	250
> 100000	COC(=O)/C=C/OC(C#CC(=O)O)C(C)(C)C (stereo unspecified)	> 100000
380	COC(=O)C#CC(CC(C)C)O/C=C/C(=O)OC (stereo unspecified)	330
